ChEMBL document CHEMBL1125165, “Inhibition of ornithine decarboxylase by the isomers of 1,4-dimethylputrescine” (J Med Chem, 1990)
pKi: −log10 of the molar value. “And” between values parts separate entries of the source, which are not always exact repeats. Equal entries are not always repeated.

Experiments:
Rattus norvegicus [1] = species on record: Rattus norvegicus; test: Effect on spermine content of (+) isomer Dexamethasone treated rats after 4 hour; format: functional
Method in brief: (§1)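 Female Wistar rats (100-130 g) were pretreated with dexamethasone or thioacetamide, and the analogue was given ip in saline-buffered solution. Liver was sampled 1 h or 3-4 h later. Free polyamines and analogue were measured in perchloric extracts. Polyamines are expressed as % of the inducer-treated liver content. Analogue is expressed as % of the total injected per g liver (10 ± 0.5 μmol). Mean ± SD, three experiments in duplicate.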

Rattus norvegicus [2] = species on record: Rattus norvegicus; test: Effect on spermine content of (-) isomer Dexamethasone treated rats after 1 hour; format: functional; method in brief: as §1
Rattus norvegicus [3] = species on record: Rattus norvegicus; test: Effect on spermine content of Dexamethasone treated rats.; format: functional; method in brief: as §1
Rattus norvegicus [4] = species on record: Rattus norvegicus; test: Effect on spermine content of Thioacetamide treated rats after 1 hr; format: functional; method in brief: as §1
Rattus norvegicus [5] = species on record: Rattus norvegicus; test: Effect on spermine content of Thioacetamide treated rats after 3 hour; format: functional; method in brief: as §1
Rattus norvegicus [6] = species on record: Rattus norvegicus; test: Effect on spermine content of Thioacetamide treated rats after 3 hr; format: functional; method in brief: as §1
Rattus norvegicus [7] = species on record: Rattus norvegicus; test: Effect on spermine content of Thioacetamide treated rats.; format: functional; method in brief: as §1
Rattus norvegicus [8] = species on record: Rattus norvegicus; test: Effect on spermine content of meso isomer Dexamethasone treated rats after 1 hour; format: functional; method in brief: as §1
Rattus norvegicus [9] = species on record: Rattus norvegicus; test: Effect on spermine content of meso isomer Dexamethasone treated rats after 4 hour; format: functional; method in brief: as §1
Rattus norvegicus [10] = species on record: Rattus norvegicus; test: Effect on spermidine content of Thioacetamide treated rats.; format: functional; method in brief: as §1
Rattus norvegicus [11] = species on record: Rattus norvegicus; test: Effect on spermidine content of meso isomer Dexamethasone treated rats after 1 hour; format: functional; method in brief: as §1
Rattus norvegicus [12] = species on record: Rattus norvegicus; test: Effect on spermidine content of meso isomer Dexamethasone treated rats after 4 hour; format: functional; method in brief: as §1
Rattus norvegicus [13] = species on record: Rattus norvegicus; test: Effect on spermine content of (+) isomer Dexamethasone treated rats after 1 hour; format: functional; method in brief: as §1
Rattus norvegicus [14] = species on record: Rattus norvegicus; test: Effect on 1,4-Dimethylputrescine content of (+) isomer Dexamethasone treated rats after 1 hour; format: functional; method in brief: as §1
Rattus norvegicus [15] = species on record: Rattus norvegicus; test: Effect on 1,4-Dimethylputrescine content of (-) isomer Dexamethasone treated rats after 1 hour; format: functional; method in brief: as §1
Rattus norvegicus [16] = species on record: Rattus norvegicus; test: Effect on 1,4-Dimethylputrescine content of (-) isomer Dexamethasone treated rats after 4 hour; format: functional; method in brief: as §1
Rattus norvegicus [17] = species on record: Rattus norvegicus; test: Effect on 1,4-Dimethylputrescine content of Thioacetamide treated rats after 1 hr; format: functional; method in brief: as §1
Rattus norvegicus [18] = species on record: Rattus norvegicus; test: Effect on 1,4-Dimethylputrescine content of Thioacetamide treated rats after 3 hr; format: functional; method in brief: as §1
Rattus norvegicus [19] = species on record: Rattus norvegicus; test: Effect on 1,4-Dimethylputrescine content of meso isomer Dexamethasone treated rats after 1 hour; format: functional; method in brief: as §1
Rattus norvegicus [20] = species on record: Rattus norvegicus; test: Effect on 1,4-Dimethylputrescine content of meso isomer Dexamethasone treated rats after 4 hour; format: functional; method in brief: as §1
Rattus norvegicus [21] = species on record: Rattus norvegicus; test: Effect on 1,4-Dimethylputrescinecontent of (+) isomer Dexamethasone treated rats after 4 hour; format: functional; method in brief: as §1
Rattus norvegicus [22] = species on record: Rattus norvegicus; test: Effect on putrescine content of (+) isomer Dexamethasone treated rats after 1 hour; format: functional; method in brief: as §1
Rattus norvegicus [23] = species on record: Rattus norvegicus; test: Effect on putrescine content of (+) isomer Dexamethasone treated rats after 4 hour; format: functional; method in brief: as §1
Rattus norvegicus [24] = species on record: Rattus norvegicus; test: Effect on putrescine content of (-) isomer Dexamethasone treated rats after 1 hour; format: functional; method in brief: as §1
Rattus norvegicus [25] = species on record: Rattus norvegicus; test: Effect on putrescine content of (-) isomer Dexamethasone treated rats after 4 hr; format: functional; method in brief: as §1
Rattus norvegicus [26] = species on record: Rattus norvegicus; test: Effect on putrescine content of Thioacetamide treated rats after 3 hr; format: functional; method in brief: as §1
Rattus norvegicus [27] = species on record: Rattus norvegicus; test: Effect on putrescine content of Thioacetamide treated rats.; format: functional; method in brief: as §1
Rattus norvegicus [28] = species on record: Rattus norvegicus; test: Effect on putrescine content of meso isomer Dexamethasone treated rats after 1 hour; format: functional; method in brief: as §1
Rattus norvegicus [29] = species on record: Rattus norvegicus; test: Effect on putrescine content of meso isomer Dexamethasone treated rats after 4 hour; format: functional; method in brief: as §1
Rattus norvegicus [30] = species on record: Rattus norvegicus; test: Effect on spermidine content of (+) isomer Dexamethasone treated rats after 1 hour; format: functional; method in brief: as §1
Rattus norvegicus [31] = species on record: Rattus norvegicus; test: Effect on spermidine content of (+) isomer Dexamethasone treated rats after 4 hour; format: functional; method in brief: as §1
Rattus norvegicus [32] = species on record: Rattus norvegicus; test: Effect on spermidine content of (-) isomer Dexamethasone treated rats after 1 hour; format: functional; method in brief: as §1
Rattus norvegicus [33] = species on record: Rattus norvegicus; test: Effect on spermidine content of (-) isomer Dexamethasone treated rats after 4 hour; format: functional; method in brief: as §1
Rattus norvegicus [34] = species on record: Rattus norvegicus; test: Effect on spermidine content of Dexamethasone treated rats.; format: functional; method in brief: as §1
Rattus norvegicus [35] = species on record: Rattus norvegicus; test: Effect on spermidine content of Thioacetamide treated rats after 1 hr; format: functional; method in brief: as §1
Rattus norvegicus [36] = species on record: Rattus norvegicus; test: Effect on spermidine content of Thioacetamide treated rats after 3 hr; format: functional; method in brief: as §1
Rattus norvegicus [37] = species on record: Rattus norvegicus; test: Effect on spermine content of (-) isomer Dexamethasone treated rats after 4 hour; format: functional; method in brief: as §1
Rattus norvegicus [38] = species on record: Rattus norvegicus; test: Effect on putrescine content of Dexamethasone treated rats.; format: functional; method in brief: as §1
[39] = target: T1, Ornithine decarboxylase (Rattus norvegicus) (UniProt P09057); test: In vivo inhibitory activity against Ornithine Decarboxylase (ODC) in H-35 hepatoma cells; format: functional; parameters: unit not given here
T1 sequence (whole entry): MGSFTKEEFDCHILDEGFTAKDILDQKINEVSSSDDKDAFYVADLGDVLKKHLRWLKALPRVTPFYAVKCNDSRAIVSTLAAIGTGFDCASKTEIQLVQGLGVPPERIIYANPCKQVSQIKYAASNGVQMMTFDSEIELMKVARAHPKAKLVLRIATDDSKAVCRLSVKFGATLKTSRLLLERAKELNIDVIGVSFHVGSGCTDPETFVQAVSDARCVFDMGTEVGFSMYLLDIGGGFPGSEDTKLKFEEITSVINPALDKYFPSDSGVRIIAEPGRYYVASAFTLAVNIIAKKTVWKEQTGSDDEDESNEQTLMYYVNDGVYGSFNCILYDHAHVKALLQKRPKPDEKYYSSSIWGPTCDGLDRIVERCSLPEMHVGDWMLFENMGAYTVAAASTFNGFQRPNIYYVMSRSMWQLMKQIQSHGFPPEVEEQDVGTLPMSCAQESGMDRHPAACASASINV

[40] = target: T1, Ornithine decarboxylase (Rattus norvegicus); test: In vivo inhibitory activity against Ornithine Decarboxylase (ODC) in rats; format: functional, organism-based; parameters: concentration or dose not given beside the values
[41] = (§2) In vitro inhibitory activity against Ornithine Decarboxylase (ODC) isolated from the livers of thioactamide treated rats.; format: functional, tissue-based, Rattus norvegicus, Liver
Method in brief: (§3)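 ODC was partially purified from livers of rats injected with thioacetamide (100 mg/kg), with specific activity 0.2 nmol/min per mg protein. Activity was measured in vitro across inhibitor concentrations. Ki was obtained by replotting apparent Km against inhibitor concentration.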

Ornithine decarboxylase = target: T2, Ornithine decarboxylase (Rattus norvegicus, UniProt P09057); test: as §2; format: functional, tissue-based, Liver; method in brief: as §3
T2 sequence (P09057 whole entry): T1 sequence (whole entry)

## CC(N)CCC(C)N (stereo unspecified) [listing 1 of 2 here]
Rattus norvegicus [1]
  Polyamine content: 1800 nM/g
Rattus norvegicus [2]
  Polyamine content: 2240 nM/g
Rattus norvegicus [3]
  Polyamine content: 2170 nM/g
Rattus norvegicus [4]
  Polyamine content: 2600 nM/g and 2500 nM/g and 2350 nM/g
Rattus norvegicus [5]
  Polyamine content: 2600 nM/g
Rattus norvegicus [6]
  Polyamine content: 3000 nM/g and 2350 nM/g
Rattus norvegicus [7]
  Polyamine content: 2400 nM/g
Rattus norvegicus [8]
  Polyamine content: 2060 nM/g
Rattus norvegicus [9]
  Polyamine content: 2250 nM/g
Rattus norvegicus [10]
  Polyamine content: 2680 nM/g
Rattus norvegicus [11]
  Polyamine content: 1920 nM/g
Rattus norvegicus [12]
  Polyamine content: 2280 nM/g
Rattus norvegicus [13]
  Polyamine content: 1930 nM/g
Rattus norvegicus [14]
  Polyamine content: 1800 nM/g
Rattus norvegicus [15]
  Polyamine content: 1640 nM/g
Rattus norvegicus [16]
  Polyamine content: 40 nM/g
Rattus norvegicus [17]
  Polyamine content: 2700 nM/g and 1850 nM/g and 2800 nM/g
Rattus norvegicus [18]
  Polyamine content: 1550 nM/g and 900 nM/g and 1150 nM/g
Rattus norvegicus [19]
  Polyamine content: 1640 nM/g
Rattus norvegicus [20]
  Polyamine content: 50 nM/g
Rattus norvegicus [21]
  Polyamine content: 400 nM/g
Rattus norvegicus [22]
  Polyamine content: 60 nM/g
Rattus norvegicus [23]
  Polyamine content: 660 nM/g
Rattus norvegicus [24]
  Polyamine content: 100 nM/g
Rattus norvegicus [25]
  Polyamine content: 580 nM/g
Rattus norvegicus [26]
  Polyamine content: 290 nM/g and 510 nM/g and 410 nM/g
Rattus norvegicus [27]
  Polyamine content: 1370 nM/g
Rattus norvegicus [28]
  Polyamine content: 160 nM/g
Rattus norvegicus [29]
  Polyamine content: 890 nM/g
Rattus norvegicus [30]
  Polyamine content: 2180 nM/g
Rattus norvegicus [31]
  Polyamine content: 850 nM/g
Rattus norvegicus [32]
  Polyamine content: 1280 nM/g
Rattus norvegicus [33]
  Polyamine content: 2080 nM/g
Rattus norvegicus [34]
  Polyamine content: 2300 nM/g
Rattus norvegicus [35]
  Polyamine content: 1870 nM/g and 1950 nM/g and 2800 nM/g
Rattus norvegicus [36]
  Polyamine content: 2400 nM/g and 1475 nM/g and 2500 nM/g
Rattus norvegicus [37]
  Polyamine content: 2220 nM/g
Rattus norvegicus [38]
  Polyamine content: 980 nM/g

## CC(N)CCC(C)N (racemic)
[39]
  Activity: 91
[40]
  Inhibition: 96%

## CC(CN)C(C)CN (mixture of isomers)
[41]
  pKi: 3.00

## CN(C)CCCCN
[39]
  Activity: 68
[40]
  Inhibition: 60%
Ornithine decarboxylase
  pKi: 2.52

## CC(N)CCC(C)N (stereo unspecified) [listing 2 of 2 here]
[39]
  Activity: 90
[40]
  Inhibition: 93%

## CC(N)CC(C)CN (mixture of isomers)
[39]
  Activity: 85
[40]
  Inhibition: 76%
Ornithine decarboxylase
  pKi: 2.54

## CNCCCCNC
[39]
  Activity: 72
[40]
  Inhibition: 30%

## CC(N)CCC(C)N (single isomer, unassigned; (-))
[39]
  Activity: 97
[40]
  Inhibition: 97%

## CC(N)CCC(C)N (single isomer, unassigned; (+))
[39]
  Activity: 96
[40]
  Inhibition: 98%

## NCCCCN [PUTRESCINE]
[39]
  Activity: 90
[40]
  Inhibition: 55%
Ornithine decarboxylase
  pKi: 2.48

## CC(N)C(C)CCN (mixture of isomers)
[39]
  Activity: 75
[40]
  Inhibition: 70%
Ornithine decarboxylase
  pKi: 2.42
